NF-kB expr up = compounds increasing NF-kB expression in human neuronal cells. 190,000 tested, 1.6% active. NF-kB reporter expression; stronger effect = higher value. AID 1239. fold change at 12.5 µM; in the data active = fold change above about 3.3
APP 5'UTR act = activates APP 5'UTR luciferase reporter | SH-SY5Y APP 5'UTR luciferase reporter, luminescence; zero percent = DMSO vehicle wells | activation, % at 2 µM | 190,000 tested, 1% active;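 active = activation above a set limit, based on mean plus 3 SD of controls, cut at about 140% in these data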
STAT3 blocker = reduces IL-6 driven STAT3 reporter signal; U3A cells, IL-6 STAT3-luciferase reporter, luminescence; host cell line lacks STAT1; inhibition, % at 5.5 µM; 190,000 tested, 0.89% active;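 active = inhibition above the mean inhibition across all screened compounds plus 3 SD, cut at about 44% in these data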;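 also: 0% = DMSO only wells and 100% = 100 µM nifuroxazide control wells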
STAT3 act = STAT3 signaling activation; U3A cells, IL-6 STAT3-luciferase reporter, luminescence; 100% = signal with IL-6 EC80 alone; activation (% of control), % at 5.6 µM; 190,000 tested, 0.91% active;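 active = activation above the screen-wide mean of compound activation plus 3 SD, cut at about 130% in these data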;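 also: 0% = background luminescence of wells with medium and substrate only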
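Test system: human U3A cells carrying STAT3-luciferase construct; control set: IL-6-only wells as 100% reference; timing: compound pre-incubation 1 h before IL-6, then 6 h stimulation at 37 °C; also added: IL-6 stimulus at 33 ng/mL final; evaluation: % activation versus median of IL-6-stimulated wells; detection: reporter luminescence signal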
STAT1 inh = reduces IFN-gamma driven STAT1 reporter signal; NIH 3T3 STAT1-luciferase reporter, luminescence; inhibition, % at 5.5 µM; 200,000 tested, 0.35% active; AID 920;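 active = inhibition above a set limit, the mean inhibition across all tested compounds plus 3 SD, cut at about 34% in these data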;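 also: 0% = IFN-gamma with DMSO and 100% = IFN-gamma with 300 µM nifuroxazide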
STAT1 activator = increases IFN-gamma driven STAT1 reporter signal | 200,000 tested, 2.6% active | activation (% of control), % at 5.5 µM | AID 932 | NIH 3T3 STAT1-luciferase reporter, luminescence; 100% = IFN-gamma alone, no compound;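 active = activation above the screen-wide mean activation plus 3 SD, cut at about 130% in these data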;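 also: raw ratio to IFN-gamma control signal so 100% means no change and 0% no light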
Numbers without * were called inactive; · = no result given. Hits are enriched below; roughly 5.1% of the tested compounds scored in any of these assays.

SMILES	NF-kB expr up	APP 5'UTR act	STAT3 blocker	STAT3 act	STAT1 inh	STAT1 activator
N/C(=N\OC(=O)c1cccc([N+](=O)[O-])c1)c1cccnc1	1.5	-10	2	100	-25	122
CC(=O)Oc1ccc2c(=O)c(-c3nc4ccccc4s3)coc2c1	2.9	196*	39	72	-9	108
O=C1/C(=C/c2ccco2)CCc2ccccc21	2.9	164*	0	104	-6	105
COc1ccc(Cn2cnc3c(N)c(C)c(C)cc32)cc1	1	-5	-6	107	2	98
COc1ccc(CC(=O)Nc2cccc(-c3nnc(-c4ccc(C)cc4)o3)c2)cc1OC	0.8	9	18	90	-5	104
Cc1csc(SCC(=O)NC(C)c2ccc(F)cc2)n1 (configuration not stated)	1	6	0	107	-1	100
COc1ccccc1N1C(=O)S/C(=C\c2cc(C)n(C)c2C)C1=O	1.7	44	12	95	-42	137*
COc1ccc(/C=C(\C#N)C(=O)OCC(=O)NC(C)c2ccccc2)cc1 (configuration not stated)	1.3	-12	12	91	7	93
CCCOC(=O)c1ccc(NC(=O)c2cc(Cl)ccc2OC)cc1	1	0	35	72	9	92
CC(C)c1ccc(CCNC(=O)c2ccc([N+](=O)[O-])cc2)cc1	0.97	11	5	101	2	98
Cc1noc(C)c1C(=O)Nc1sc(C)c(-c2ccccc2)c1C#N	0.48	-5	4	98	2	100
Clc1ccc(SCc2nc3ccccc3[nH]2)cc1	1.6	36	13	96	-12	111
COc1ccccc1NC(=O)c1cc(Br)ccc1Cl	1	4	21	84	-7	105
COc1ccc(-c2csc(NC(=O)c3ccoc3C)n2)cc1	1.8	47	7	98	-39	133*
Cc1ccc2nc(-c3sc4nc(C)cc(C)c4c3N)[nH]c2c1	2.8	170*	-44	140*	-34	131*
CC(=C/c1ccco1)/C=N/N1CCN(c2ccccc2)CC1	3.9*	66	11	94	-31	128
CCOC(=O)c1sc(NC(=O)CSc2ccccn2)c(C#N)c1C	3.8*	2	6	96	-3	104
O=C(N/N=C/c1cccc(O)c1)c1ccc(COc2cccc3cccnc23)cc1	1.2	13	-7	107	-10	107
O=C(CSc1nc(Nc2ccccc2)nc(N2CCOCC2)n1)Nc1ccccc1Cl	6.7*	-12	1	103	2	98
COc1ccc(C(=O)Nc2cc(OC)nc(OC)n2)cc1	7.2*	140*	27	80	-34	138*
O=C(NC(=S)Nc1ccc2c(c1)OCO2)c1ccccc1	7.3*	170*	15	96	-51	146*
O=C(NN=C1CCC(=NNC(=O)c2ccccn2)CC1)c1ccccn1	1.4	171*	-5	106	-43	138*
O=S(=O)(Nc1nc2ccccc2nc1Nc1cccc(S(=O)(=O)N2CCCCC2)c1)c1ccccc1	0.31	-2	1	99	8	93
Cc1nn(-c2nc3ccccc3s2)c(N)c1-c1ccc(Cl)cc1	1.8	-8	-3	105	-28	126
Cc1ccc2nc(NCc3ccccc3)[nH]c2c1	4.8*	-10	0	105	-18	116
SMILES	NF-kB expr up	APP 5'UTR act	STAT3 blocker	STAT3 act	STAT1 inh	STAT1 activator
Cc1cccc(/C=C/c2nc3ccccc3c(=O)[nH]2)c1	6.3*	92	39	68	-21	121
O=C(O)c1ccc(Nc2cnc3ccccc3n2)cc1	1.9	5	2	105	-33	131*
Cc1ccc(C(=O)OCC(=O)Nc2cccc(S(=O)(=O)NC3=NCCCCC3)c2)c(C)c1	0.92	18	9	100	7	92
c1ccc(COc2ccc(OCCOCCn3cncn3)cc2)cc1	3.6*	154*	16	89	-21	120
Cc1cnc(C(=O)Nc2ccc(N3CCCCC3)cc2)cn1	2.8	142*	26	80	-39	135*
CCCCOc1ccc(C(=O)Oc2ccc(C)nc2)cc1	1	11	7	97	9	92
Cc1ccc(NC(=S)N(CCCN2CCC(C)CC2)Cc2ccco2)cc1C	1.3	-5	8	100	3	96
CCOC(=O)c1ccc(N/C=C2/CCCC(C)C2=O)cc1 (configuration not stated)	2.5	16	6	95	-25	115
Oc1oc(-c2ccccc2)nc1C=Nc1ccccc1	2.5	47	18	87	-35	132*
O=C(c1ccco1)N1CCN(C(=O)c2cc(-c3ccccc3)nc3ccccc23)CC1	0.51	2	-8	111	-5	104
COC(=O)c1ccc(NC(=O)CN2CCN(c3ccccn3)CC2)cc1	1.1	-4	1	101	5	95
O=C(c1ccco1)N1CCc2ccccc21	2.3	55	20	90	-36	134*
CC1CCN(C(=O)c2cc(-c3ccccc3O)on2)CC1	7.3*	134	12	94	-15	113
Cc1ccccc1Nc1ncnc2c1cnn2-c1ccccc1	2.6	23	-7	106	-31	130*
Clc1ccccc1-c1nnc(-c2ccccc2Cl)o1	3.4*	114	4	99	-24	122
O=S(=O)(/C=C/c1ccccc1)Nc1cccc(S(=O)(=O)NC2=NCCC2)c1	1.2	-7	0	101	6	94
C=COC(=O)CSc1nc(-c2cccs2)ccc1C#N	1.9	90	17	90	-40	136*
COc1cc(C=O)ccc1OCc1ccc(Cl)nc1	·	63	-5	109	-43	136*
COc1ccccc1Oc1ncnc2c1oc1ccccc12	1.1	-16	-1	102	-9	107
COc1ccc(-n2nc(N)c(C(N)=O)n2)cc1	1.7	18	19	85	-18	116
Cc1nnc(C)n1/N=C/c1ccccc1	1.3	-17	-2	106	8	92
Cc1cc(NC(=O)CCc2ccccc2)c([N+](=O)[O-])cc1C	1.6	17	19	82	-8	107
Cc1nc(N2CCN(S(=O)(=O)c3ccccc3C#N)CC2)c2c(-c3cccs3)csc2n1	1.1	0	-17	113	2	98
CCN1CCN(c2ccc(NC(=O)c3ccccc3F)cc2Cl)CC1	2.4	75	8	101	-37	132*
O=C(Nc1ccc2nc(C3CC3)n(Cc3ccc(F)cc3)c(=O)c2c1)c1ccco1	0.5	23	28	81	-14	113
Cc1csc(SCC(=O)Nc2sc3c(c2C#N)CCC3)n1	1.5	-5	-3	106	-1	101
COc1ccc(NC(=O)c2ccc([N+](=O)[O-])cc2[N+](=O)[O-])c(OC)c1	1	-11	3	104	1	99
